# Screens from PubChem BioAssay.
# Only some compounds are listed: those with a hit (about 3.5% of all), similar ones and a draw of the others.
# ERAP1 inh: ERAP1 (human) enzyme inhibition. Q9NZ08. recombinant ERAP1, Leu-AMC fluorescence, 60 min. inhibition, % at 10.7 µM. 340,000 tested, 0.15% active. AID 652197;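 active = mean replicate inhibition of at least 30%, or all replicates individually reaching that 30% level; inactive = mean below 30% and not every replicate reaching it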;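 note: 0% = neutral control wells and 100% = L-leucinethiol positive control wells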
# Cneo AK release: Cryptococcus neoformans lysis via adenylate kinase release. C. neoformans lysis, adenylate kinase release luminescence, 4 h; normalised: neutral wells 0, clomiphene wells 100. lysis activity, % at 15 µM. 360,000 tested, 0.2% active. AID 651654;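 active = mean lysis activity across replicates of at least 80%, whatever share of replicates individually reach that level; inactive = mean lysis activity below 80%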
#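 Test system: log-phase Cryptococcus neoformans yeast cells; Quantity: yeast cell density of 5 × 10^6 cells/mL; Buffer or medium: YPD; Doses: single compound concentration per well; Timing: 4 h at 37 °C static, read 1 h later; Measured by: AK luminescence; Read-out basis: lysis from increased AK signal; Control set: Clomiphene as positive control.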
# PGC1a acetyl inh: PGC1a acetylation modulation, inhibitor mode. U2OS PGC1a acetylation, AlphaScreen anti-acetyl-lysine; with virally co-expressed GCN5 acetyltransferase. inhibition, % at 15.6 µM. AID 651687. 350,000 tested, 0.17% active;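 active = every replicate shows inhibition of at least 40%; inconclusive = mean inhibition at least 40% but some replicate below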;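 note: 0% = neutral control wells and 100% = positive control wells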
# Ecoli rRNA inh: selective bacterial rRNA inhibition in E. coli; AID 720706; E. coli WT GFP vs humanized-ribosome RFP mutants, fluorescence, 24 h; stronger effect = lower value; DMSO median 0, no signal -100; 350,000 tested, 1.6% active; GFP signal change (wild-type ribosome), % (concentration not given with the values);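 active = significant combined selectivity score with lowered wild-type GFP, culture density cut under 30%, mutant RFP and density less affected; inactive = any of these conditions unmet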
# HIV Env fusion: inhibitors of HIV Env-mediated cell fusion; 360,000 tested, 1.1% active; inhibition, % at 12.3 µM; HeLa-JRFL Env/CEM21 cell fusion, luciferase; AID 651610;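 active = mean replicate inhibition score of at least 50 and every replicate individually at or above 50; inconclusive = only one of the two criteria met; inactive = mean below 50 and not all replicates reaching 50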;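 note: 0% = plate neutral controls and 100% = maraviroc near 300 nM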
# FGF22 binding: FGF22 (human) thermal shift binding; AID 651658; activity (Tm shift, normalised), % at 9.99 µM; 340,000 tested, 1.5% active; recombinant FGF22 thermal shift, SYPRO orange fluorescence; percent of sucrose octasulfate shift, DMSO zero; Q9HCT0;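 active = mean Tm shift, scaled 0 neutral to 100 positive control, at about 1.3% or above, every replicate too, limit read from the data; inconclusive = no clear call, values can overlap the other calls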
# * = called active by the depositor; ? = inconclusive; · = no result given; ! = not confirmed by another sample; [ ] = remark or other dose.
SMILES,ERAP1 inh,Cneo AK release,PGC1a acetyl inh,Ecoli rRNA inh,HIV Env fusion,FGF22 binding
Cc1noc(C)c1S(=O)(=O)Nc1ccc2c(c1)C(=O)N([C@H](C)CO)C[C@H](C)[C@@H](CN(C)S(=O)(=O)c1ccc(F)cc1)O2,-1,0,2,-25*!,18,0
CCc1ccc(-c2nnn(CCC(=O)OC)n2)cc1,·,1,-2,·,65*,·
COCCNC(=O)C(c1ccc(C)cc1)N(C(=O)CCC(=O)Nc1ccccn1)c1ccc(C)cc1 (stereo unspecified),3,-1,1,-1,13,0
CN1N=C(C(F)(F)F)CC1=O,-7,·,3,14,14,44*
NC(=O)c1snnc1-c1ccccc1,·,-4,3,-1,5,0
Cc1ccc(C(=O)N/N=C\C=C\c2ccc(Br)cc2)cn1,1,·,3,7,5,43*
COC(=O)[C@]1(Cc2ccccc2)N[C@H](CN(C)S(=O)(=O)c2ccc(C(F)(F)F)cc2)[C@@H]2C(=O)N(Cc3ccccc3)C(=O)[C@@H]21,-2,2,3,13,69*,0
O=C(C[C@@H]1CC[C@H](NC(=O)c2cccnc2)[C@@H](CO)O1)NCCN1CCCCC1,-1,2,-5,-3,-7[16.7 µM],0
Cc1c(NC(=O)COC(=O)c2cc(-c3cccc4ccccc34)nc3ccccc23)c(=O)n(-c2ccccc2)n1C,·,·,·,·,-7,·
OCCNC(=S)Nc1ccc(Cl)c(Cl)c1,-3,0,0,-17,·,1.4*
N#CC1=C(N)Oc2cc(N)ccc2C1c1ccccc1Cl (stereo unspecified),0,-1,·,-15,21,0
O=C(C[C@@H]1CC[C@H]2[C@@H](COC[C@@H](O)CN2Cc2ccc(Oc3ccccc3)cc2)O1)N1CCN(c2ccccc2)CC1,-1,3,-8,-11,59*[16.7 µM],0
N/C(=N\OC(=O)CCCOc1ccccc1)c1ccc([N+](=O)[O-])cc1,2,·,90*,16,9,43*
Cc1ccccc1NC(=O)/C=C/c1cccs1,2,·,·,-8,-28,43*
COc1ccccc1-c1cc(C(F)(F)F)nc(S(=O)(=O)CCCC(=O)N2CCCCC2C)n1 (stereo unspecified),·,0,21,·,16,·
CC1(C)Cc2c(sc3nc(SCC(=O)NCc4ccco4)n(-c4ccccc4)c(=O)c23)CS1,·,·,1,·,·,·
Cc1ccc(-c2csc3ncnc(Oc4cccc5ccc(C)nc45)c23)cc1,1,·,-3,·,14,44*
CCOc1ccc(-c2c(C(=O)N/N=C/c3c[nH]c4ccccc34)nnn2-c2nonc2N)cc1,0,3,3,-9,10,43*
OCCNC(=S)Nc1ccc2nsnc2c1,-1,-2,9,0,0,0
COc1cc2c(cc1OC)CN(CC(=O)Nc1ccc(F)cc1F)CC2,-5,0,-10,5,-2,0
CCOC(=O)c1cnc2nc(C)nn2c1N,-7,2,-4,·,-7,43*
Oc1ccc(N2CCN(c3ccnc4cc(Cl)ccc34)CC2)cc1,-3,1,·,-38*,22,0
CCOc1cc(CNCCc2c[nH]c3ccccc23)cc(Cl)c1OCC(N)=O,-5,5,-5,5,7,0
Cc1nn(C)c(Cl)c1/C=C/C(=O)O,-8,·,-15,7,1,0
O=C(CCN1CCCCC1)NNC(=S)NC(=O)c1ccc(Br)cc1,2,·,·,-37,-6,43*
SMILES,ERAP1 inh,Cneo AK release,PGC1a acetyl inh,Ecoli rRNA inh,HIV Env fusion,FGF22 binding
CCCC#Cc1cnc2c(c1)C(=O)N([C@H](C)CO)C[C@H](C)[C@H](CN(C)C(=O)C1CCC1)O2,0,0,4,4,9[16.7 µM],0
COc1ccc(CN2CCC(C)(Oc3ccc4c(c3)OCO4)C2)c2ccccc12 (stereo unspecified),0,21,·,-21,70*,0
CC(C(=O)c1ccc(-c2ccccc2)cc1)[n+]1ccccc1 (stereo unspecified),·,-2,-23,·,46*,·
O=[N+]([O-])c1c(NCCCO)cc(Sc2nc3ccccc3s2)c2nonc12,-4,1,58*,5,·,·
CCc1ccc(NC(=O)CSc2ccc(-c3ccco3)nn2)cc1,1,·,-17,·,7,43*
O=C(c1cc(C2CCCCN2C(=O)OCCF)on1)N1CCOCC1 (stereo unspecified),6,-2,1,3,-19,0
O=C(Nc1ccccc1)N1C[C@@H]2N[C@H](C1)C2c1ccc(-c2ccccc2)cc1 (stereo partly specified),3,·,-1,-3,·,·
COc1ccc(C(CC(=O)Nc2cc([N+](=O)[O-])ccc2OC)c2ccccc2)cc1 (stereo unspecified),-3,1,1,-7,79*,0
C[C@H](CO)N1C[C@H](C)[C@H](CN(C)Cc2ccc(Cl)c(Cl)c2)OCCCC[C@H](C)Oc2ccc(NC(=O)Nc3ccccc3)cc2C1=O,-2,11,6,-3,71*[16.7 µM],0
CCc1cccc(OCC(=O)Nc2ccc(C(=O)O)cc2NC(=O)COc2cccc(CC)c2)c1,2,-5,5,7,13,0
FC(F)Oc1ccc(-n2cc(-c3ccccc3)[n+]3c2CCCCC3)cc1,0,·,·,-28*,3,0
C[C@@H]1CN([C@H](C)CO)S(=O)(=O)c2ccc(-c3ccccc3)cc2O[C@H]1CN(C)C(=O)C1CCCCC1,-2,105*,-10,-12,23[16.7 µM],0
CCn1cc(C(=O)N2CCCC2)c(=O)c2cc(S(=O)(=O)N(C)C)ccc21,·,-1,12,8,-9,0
CC[C@]1(C(=O)OC)[C@H]2C(=O)N(C)C(=O)[C@H]2[C@H]2CN=C(SCc3ccc(OC)cc3)N21,0,2,·,15,-9,0
CCNC(=S)N1C2CCC1CC(NC(=O)Nc1ccc(C(=O)OCC)cc1)C2 (stereo unspecified),-2,0,11,-21*,17,1
c1csc(-c2csc3ncnc(NCCCN4CCOCC4)c23)c1,·,4,3,·,68*,·
C[C@H](CO)N1C[C@H](C)[C@H](CN(C)Cc2ccc(-c3ccccc3)cc2)Oc2c(NS(=O)(=O)c3ccccc3)cccc2C1=O,-9,-3,·,-3,·,-1
COc1ccc(C#Cc2ccc3c(c2)O[C@@H](CN(C)C(C)=O)[C@@H](C)CN([C@H](C)CO)S3(=O)=O)cc1,-2,102*,9,-3,15[16.7 µM],-1
Nc1nonc1-n1nnc(C(=O)N/N=C/c2ccc(O)cc2)c1COc1ccc(F)cc1,2,1,-8,-24*,2,0
CC(=O)n1cc(N(C(=O)CCl)c2ccccc2)c2ccccc21,·,1,6,-3,-7,0
N#Cc1cccc(-c2ccc([C@@H]3[C@@H]4CN(S(=O)(=O)c5ccc(-c6ccccc6)cc5)C[C@H]3N4)cc2)c1,-3,·,93*,2,·,·
NC(=S)c1ccc(OCCCc2ccccc2)cc1,2,4,-7,2,70*,0
